Data on ten molecules can be found in ChEMBL document CHEMBL3621045, “Structural Insights Lead to a Negamycin Analogue with Improved Antimicrobial Activity against Gram-Negative Pathogens” (ACS Med Chem Lett, 2015).

≈ marks a conversion by molar mass, not a printed value. Bounds are passed on as bounds.

The subject of assay [1] is Escherichia coli. As to the kind of experiment: microbe, parasite or virus in culture. The note with it: ATCC 25922.
The next assay has as its system Acinetobacter baumannii. Nature of the assay: Antibacterial activity against Acinetobacter baumannii ARC 3495. In kind it is functional.
The test system of assay [2] is Pseudomonas aeruginosa. Nature of the assay: Antibacterial activity against Pseudomonas aeruginosa PAO1. In kind it is functional.
For assay [3], the system named is Escherichia coli. Nature of the assay: microbe, parasite or virus in culture. The note with it: ATCC 25922. This is another data set of the same source.
The subject of another assay is Klebsiella pneumoniae. Nature of the assay: Antibacterial activity against Klebsiella pneumoniae ATCC 700603. In kind it is functional.
For assay [4], the system named is Pseudomonas aeruginosa. As to the kind of experiment: Antibacterial activity against mexABCDXY-deficient Pseudomonas aeruginosa PAO1. In kind it is functional.
The subject of assay [5] is Escherichia coli. As to the kind of experiment: Inhibition of transcription-translation process in Escherichia coli. In kind it is functional. The note with it: Escherichia coli.
In assay [6] the test system is Pseudomonas aeruginosa. As to the kind of experiment: Ratio of MIC for Pseudomonas aeruginosa PAO1 to MIC for mexABCDXY-deficient Pseudomonas aeruginosa PAO1. In kind it is functional. In short, it runs like this:
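MICs in μg/mL were determined for P. aeruginosa PAO1 and its isogenic efflux-pump knockout strain. Analogues were tested up to their highest soluble concentrations. The value is the parent-strain MIC divided by the knockout-strain MIC.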

A word on the IC50: it is the concentration that inhibits the measured activity by half. A low value points to greater potency in that assay. On to `CN(CC(=O)O)NC(=O)C[C@H](N)C[C@@H](O)CNC[C@H](O)CN`, for which the MIC in the assay with Escherichia coli [1] turned out to be 64 µg/mL (≈ 199 µM); in the assay on Acinetobacter baumannii it was 32 µg/mL (≈ 99.6 µM); against Pseudomonas aeruginosa [2], 128 µg/mL (≈ 398 µM); in the assay on Escherichia coli [3], 32 µg/mL (≈ 99.6 µM); in the assay with Klebsiella pneumoniae, 64 µg/mL (≈ 199 µM); with Pseudomonas aeruginosa [4], 64 µg/mL (≈ 199 µM). The molecule further displayed an IC50 with Escherichia coli [5] of 730 nM.
With `CN(CC(=O)O)NC(=O)C[C@H](N)C[C@@H](O)CNCCCO`, the MIC is 512 µg/mL (≈ 1670 µM) in the assay on Escherichia coli [1]; 256 µg/mL (≈ 836 µM) against Acinetobacter baumannii; over 1020 µg/mL in the assay on Pseudomonas aeruginosa [2]; 128 µg/mL (≈ 418 µM) in the assay on Escherichia coli [3]; 512 µg/mL (≈ 1670 µM) with Klebsiella pneumoniae; 1020 µg/mL (≈ 3340 µM) against Pseudomonas aeruginosa [4]. In addition, the IC50 with Escherichia coli [5] came out at 11000 nM.
In the case of `CC(=O)NCCCNC[C@H](O)C[C@@H](N)CC(=O)NN(C)CC(=O)O`, the MIC against Escherichia coli [1], in the assay with Acinetobacter baumannii, in the assay with Pseudomonas aeruginosa [2], against Escherichia coli [3], against Klebsiella pneumoniae and against Pseudomonas aeruginosa [4] was over 512 µg/mL throughout. The molecule also registered an IC50 in the assay with Escherichia coli [5] of 19000 nM.
Regarding `CN(CC(=O)O)NC(=O)C[C@H](N)C[C@@H](O)CNCC(N)CN` (stereo partly specified), the MIC with Escherichia coli [1] was 128 µg/mL (≈ 400 µM); against Acinetobacter baumannii it was 32 µg/mL (≈ 99.9 µM); in the assay on Pseudomonas aeruginosa [2], 128 µg/mL (≈ 400 µM); against Escherichia coli [3], 128 µg/mL (≈ 400 µM); with Klebsiella pneumoniae it was 64 µg/mL (≈ 200 µM); against Pseudomonas aeruginosa [4] it was 128 µg/mL (≈ 400 µM). In the assay with Escherichia coli [5], this molecule registered an IC50 of 10000 nM.
Consider `CN(C)CCCNC[C@H](O)C[C@@H](N)CC(=O)NN(C)CC(=O)O`, for which the MIC with Escherichia coli [1] is over 256 µg/mL; in the assay on Acinetobacter baumannii, 256 µg/mL (≈ 768 µM); against Pseudomonas aeruginosa [2], over 256 µg/mL; against Escherichia coli [3], over 256 µg/mL; against Klebsiella pneumoniae, 256 µg/mL (≈ 768 µM); in the assay with Pseudomonas aeruginosa [4] it was over 256 µg/mL. In the assay on Escherichia coli [5], this molecule returned an IC50 of 15000 nM.
On to `CN(CC(=O)O)NC(=O)C[C@H](N)C[C@@H](O)CNCCN`, for which the MIC in the assay with Escherichia coli [1] came out at 64 µg/mL (≈ 220 µM); in the assay on Acinetobacter baumannii, 64 µg/mL (≈ 220 µM); against Pseudomonas aeruginosa [2], 128 µg/mL (≈ 439 µM); against Escherichia coli [3], 64 µg/mL (≈ 220 µM); in the assay on Klebsiella pneumoniae, 32 µg/mL (≈ 110 µM); with Pseudomonas aeruginosa [4], 64 µg/mL (≈ 220 µM). This molecule also displayed an IC50 in the assay on Escherichia coli [5] of 2100 nM.
For `CN(CC(=O)O)NC(=O)C[C@H](N)C[C@@H](O)CNCCO`, the MIC against Escherichia coli [1] was determined as 64 µg/mL (≈ 219 µM); against Acinetobacter baumannii, 64 µg/mL (≈ 219 µM); against Pseudomonas aeruginosa [2] it was 512 µg/mL (≈ 1750 µM); against Escherichia coli [3] it was 128 µg/mL (≈ 438 µM); in the assay on Klebsiella pneumoniae, 64 µg/mL (≈ 219 µM); with Pseudomonas aeruginosa [4], 128 µg/mL (≈ 438 µM). In addition, 630 nM corresponded to half-maximal inhibition in the assay on Escherichia coli [5] (IC50).
For `CN(CC(=O)O)NC(=O)C[C@@H](N)C[C@@H](O)CNCCCN`, the MIC in the assay on Escherichia coli [1] came out at 128 µg/mL (≈ 419 µM); against Acinetobacter baumannii, 32 µg/mL (≈ 105 µM); against Pseudomonas aeruginosa [2], 128 µg/mL (≈ 419 µM); in the assay on Escherichia coli [3] it was 128 µg/mL (≈ 419 µM); in the assay with Klebsiella pneumoniae, 64 µg/mL (≈ 210 µM); with Pseudomonas aeruginosa [4] it was 128 µg/mL (≈ 419 µM). The molecule also displayed an IC50 in the assay with Escherichia coli [5] of 2800 nM.
`CN(CC(=O)O)NC(=O)C[C@H](N)C[C@@H](O)CNC[C@@H](O)CN`: the MIC in the assay with Escherichia coli [1] turned out to be 256 µg/mL (≈ 797 µM); with Acinetobacter baumannii it was 128 µg/mL (≈ 398 µM); in the assay on Pseudomonas aeruginosa [2], 256 µg/mL (≈ 797 µM); with Escherichia coli [3], 64 µg/mL (≈ 199 µM); with Klebsiella pneumoniae, 64 µg/mL (≈ 199 µM); against Pseudomonas aeruginosa [4], 128 µg/mL (≈ 398 µM). Inhibition in the assay with Escherichia coli [5] was half-maximal at 2500 nM (IC50).
With `CN(C)[C@@H]1C(O)=C(C(N)=O)C(=O)[C@@]2(O)C(O)=C3C(=O)c4c(O)cccc4[C@@](C)(O)[C@H]3C[C@@H]12` [TETRACYCLINE], the MIC with Escherichia coli [1] is 1 µg/mL (≈ 2.25 µM); in the assay with Acinetobacter baumannii it was over 64 µg/mL; in the assay with Pseudomonas aeruginosa [2], 32 µg/mL (≈ 72 µM); with Escherichia coli [3], 0.5 µg/mL (≈ 1.13 µM); in the assay with Klebsiella pneumoniae, 16 µg/mL (≈ 36 µM); in the assay with Pseudomonas aeruginosa [4], 0.25 µg/mL (≈ 0.563 µM). In the assay on Escherichia coli [5], this molecule registered an IC50 of 1400 nM. Besides, in the assay with Pseudomonas aeruginosa [6], the Ratio is 128.
